Compound activity as filed in PubChem.
Only some compounds are listed: those with a hit (about 2% of all), similar ones and a draw of the others.
XiGFP reactiv: reactivates the inactive X chromosome in mouse fibroblasts; activation, % at 7.58 µM; AID 743238; XiGFP mouse fibroblasts, % GFP-positive cells imaging, 3 d; cells co-treated with 5-aza-dC sensitizer; scaled so ellipticine positive control = 100%; 360,000 tested, 0.055% active;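 active = mean normalized replicate activation at least 10% and every replicate at or above 10%; inconclusive = only one of the two criteria met; inactive = mean below 10% and not all replicates reach 10%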;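 note: 0% = median of on-plate neutral control wells and 100% = ellipticine 6 µM median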
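Material: XiGFP fibroblasts, SV40-immortalized; Buffer or medium: DMEM containing 5-aza-dC; Compound dosing: single point; Times: 3 days compound exposure.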
NSD2 HMT inh: blocks human histone methyltransferase NSD2; NSD2 peptide methylation, AlphaScreen, 120 min; inhibition, % at 12.5 µM; 310,000 tested, 0.54% active; O96028; AID 743445; in the data active = inhibition above about 50%
sPLA2-III inh: Blocks human group III sPLA2 activity; Q9NZ20; QFRET BODIPY PC-A2 liposome hydrolysis, fluorescence; inhibition, % at 12.2 µM; 370,000 tested, 0.56% active; AID 743126;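 active = inhibition above mean plus 3 SD of compounds lying within the high and low control bounds, cut at about 19% in these data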;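 note: 0% = median of test compound wells and 100% = no enzyme DMSO wells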
ARNT-TACC3 inh: disruptors of human ARNT/TACC3 interaction. inhibition, % at 9.99 µM. 390,000 tested, 0.66% active. AlphaScreen His-ARNT PAS-B/GST-TACC3 binding, luminescence; TACC3 fragment carries E629A point mutation. AID 623870;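 active = mean inhibition of replicates at least 50% and at least half of replicates each reaching 50%; inconclusive = half or more replicates reach 50% but mean below 50%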;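 note: 0% = complete ARNT plus TACC3 wells and 100% = ARNT alone without TACC3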
SR-BI HDL uptake: inhibitors of mouse SR-BI mediated HDL lipid uptake; inhibition, % at 12.5 µM; 320,000 tested, 0.96% active; AID 488896; Q61009; ldlA[mSR-BI] CHO cells, DiI-HDL uptake fluorescence, 3 h;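 active = mean replicate inhibition of at least 70% and a set share of replicates each scoring 70 or more; inconclusive = meets just one of the two criteria; inactive = fails both criteria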;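 note: 0% = median of neutral control wells and 100% = median of positive control wells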
SR-BI DiI-HDL act: activators of SR-BI mediated HDL lipid uptake. AID 504775. 320,000 tested, 0.096% active. activation, % at 12.5 µM. CHO ldlA[mSR-BI] cells, DiI-HDL uptake fluorescence, 3 h; 100 = double the neutral-control signal;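 active = mean replicate activation of at least 60% and every replicate at or above 60%; inconclusive = mean or all-replicate condition met, but not both; inactive = mean below 60% and not all replicates reaching 60%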;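 note: 0% = median plate neutral-control signal and 100% = twice that signal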
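Assay system: LDL receptor-deficient CHO ldlA cells overexpressing murine SR-BI / Medium: BSA-supplemented, HEPES-buffered Ham's F12, pH 7.4 / Probe or stimulus: DiI-labelled HDL at 10 µg/mL final / Timing: compound with DiI-HDL co-incubation, 3 h at 37 °C / Technique: bottom-read cell fluorescence after medium removal, ex 550/em 595 nm / Measure: HDL uptake via cellular fluorescence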
* marks the source's active call; other numbers are inactive results; i = inactive; ? = inconclusive; / = not tested or not shown; + = active, no number.

SMILES | XiGFP reactiv | NSD2 HMT inh | sPLA2-III inh | ARNT-TACC3 inh | SR-BI HDL uptake | SR-BI DiI-HDL act
COc1ccc(/C=N/Nc2nc(Nc3ccccc3)nc(N3CCCCC3)n2)c(OC)c1 | 0 | 1 | -3 | 1 | 89* | -89
CC(=O)Nc1cccc(/C(C)=N/NC(N)=S)c1 | 0 | 0 | 4 | 16 | 82* | -82
C[C@@H]1CN([C@@H](C)CO)C(=O)c2cccc(NC(=O)c3nc4ccccc4s3)c2O[C@@H]1CN(C)Cc1ccc2c(c1)OCO2 | 0 | / | / | / | / | /
Cc1ccnc(N2C(=O)c3cccc4c([N+](=O)[O-])ccc(c34)C2=O)c1 | / | / | 11 | -5 | -3 | 3
O=C(CCCN1C(=O)/C(=C\c2cccs2)SC1=S)Nc1ccc(O)cc1C(=O)O | 0 | 18 | -24 | 6 | -1 | 1
Cc1nnc(N2CCC(C(=O)NC3CCC(C)CC3)CC2)c2nn(-c3ccc(Cl)cc3)c(C)c12 (centres undefined) | / | / | / | 0 | 88* | -88
N#CC(C#N)=C1C(=O)N(CCN2CCCCC2)c2ccccc21 | 0 | -2 | 1 | 11 | -24 | 24
Clc1ccc(-c2ccc(SCc3ccccn3)nn2)cc1 | / | 1 | -1 | -2 | -27 | 27
COc1cc([N+](=O)[O-])cc(/C=N/NC(=O)Cn2nccc2C)c1O | 0 | -17 | 4 | 71* | / | /
C/C(CCc1oc2c(Br)cc(Br)cc2c1-c1ccc(C)o1)=N\O | / | 0 | -28 | -1 | 78* | -78
CCN(CC)CC(=O)Nc1ccc2c(c1)N(C(=O)CN(CC)CC)c1ccccc1CC2 | / | / | 7 | 9 | -20 | 20
COc1ccc(Nc2nc(-c3cccs3)nc3ccccc23)c(OC)c1 | 0 | -2 | -5 | -5 | 77* | -77
O=C(NCc1ccccc1)c1cccc(COc2ccc3c(c2)CCC3)c1 | 0 | -1 | -21 | -11 | -11 | 11
CC/C(=N\NC(=O)c1ccc(CN(C)S(=O)(=O)c2ccc(C)cc2)cc1)c1ccc(OC(F)F)cc1 | 0 | 2 | -1 | -1 | 80* | -80
COc1cccc(C(C[N+](=O)[O-])c2c(C)[nH]n(-c3ccccc3)c2=O)c1 (centres undefined) | 0 | 12 | -6 | 20 | -14 | 14
COc1ccc(C(=O)NC(C)(C)C)cc1S(=O)(=O)N1CCCC1 | / | -1 | 1 | -4 | -52 | 52
On1ccccc1=S | 0 | / | 11 | + | -15 | 15
NCCCNC(=O)c1ccc(/C=N/O)nc1 | 0 | -10 | 1 | 78* | -18 | 18
COCc1nnc(NC(=O)c2ccc(S(=O)(=O)N(C)Cc3ccccc3)cc2)o1 | 0 | 2 | -3 | 49* | 7 | -7
CC1(C)N([O-])c2cc([N+](=O)[O-])ccc2[N+]1=O | 0 | 85* | -7 | / | / | /
COc1ccc(-c2cc(C(=O)N/N=C/c3ccc(OC)c(COCC(F)(F)C(F)F)c3)c3ccccc3n2)c(OC)c1 | / | -1 | 6 | 2 | 80* | -80
CCNC(=O)C1CC(=O)N(Cc2ccc3c(c2)OCO3)C(=Nc2ccc(F)cc2)S1 (centres undefined) | / | -1 | -1 | -7 | -11 | 11
O=c1c2ccccc2nnn1Cc1ccc2ccccc2c1 | 73* | -3 | -9 | -4 | -24 | 24
Cc1ccc(NC(=O)NNC(=O)c2cc3ccccc3cc2O)c(C)c1 | 0 | 0 | 16 | 2 | 50 | -50
O=[N+]([O-])c1ccccc1-c1ccc(/C=N/n2cnnc2)o1 | / | 7 | -4 | 0 | -30 | 30
CCOc1ccccc1NC(=O)C(CC)Sc1nc2ccncc2[nH]1 (centres undefined) | 1 | 3 | -33 | 1 | -9 | 9
COCc1cc(N2CCN(c3ccccc3F)CC2)nc(-c2ccccc2)n1 | 0 | 7 | 3 | -15 | 80* | -80
Cc1cccc(NC2=C(NCCO)C(=O)c3ccccc3C2=O)c1 | 0 | 41 | 1 | 39* | -9 | 9
O=C(c1ccccc1-c1ccccc1)N1CCCCC1 | 0 | 2 | -1 | -3 | -7 | 7
